Reference: ChEMBL document CHEMBL1158351, “Studies on chemical structure modification and biology of a natural product, gambogic acid (I): Synthesis and biological evaluation of oxidized analogues of gambogic acid” (Eur J Med Chem, 2009)

Key:
Assay type in all cases: functional, cell-based
A549 = assay: Cytotoxicity against human A549 cells after 48 hrs by MTT assay; conditions: A549, 48 h
Summary of the method: (§1)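 Cells in RPMI-1640 with 10% heat-inactivated calf serum, penicillin/streptomycin, 5% CO2, 37 °C. Seeded at 5×10³ per well and exposed to six concentrations of 0.01–1000 for 48 h. Then 0.5% MTT for 4 h at 37 °C, formazan dissolved in DMSO, absorbance read at 570 nm. Inhibition calculated as (1 − treated/control absorbance)×100. IC50 is the concentration giving 50% inhibition; mean ± SD of three observations.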

BGC-823 = assay: Cytotoxicity against human BGC823 cells after 48 hrs by MTT assay; conditions: BGC-823, 48 h; summary of the method: as §1
SK-OV-3 = assay: Cytotoxicity against human SKOV3 cells after 48 hrs by MTT assay; conditions: SK-OV-3, 48 h; summary of the method: as §1
HT-29 = assay: Cytotoxicity against human HT-29 cells after 48 hrs by MTT assay; conditions: HT-29, 48 h; summary of the method: as §1
Bel-7402 = assay: Cytotoxicity against human Bel7402 cells after 48 hrs by MTT assay; conditions: Bel-7402, 48 h; summary of the method: as §1

| SMILES | IC50 (A549) [µM] | IC50 (BGC-823) [µM] | IC50 (SK-OV-3) [µM] | IC50 (HT-29) [µM] | IC50 (Bel-7402) [µM] |
| --- | --- | --- | --- | --- | --- |
| COC(=O)/C(C)=C\C[C@@]12OC(C)(C)[C@@H]3C[C@@H](C=C4C(=O)c5c(OC)c6c(c(CC=C(C)C)c5O[C@]431)O[C@](C)(CC/C=C(\C)COC(C)=O)C=C6)C2=O | 5.25 | 1.42 | 15.8 | 2.41 | 3.6 |
| C/C(=C/C[C@@]12OC(C)(C)[C@@H]3C[C@@H](C=C4C(=O)c5c(O)c6c(c(CC7OC7(C)C)c5O[C@]431)O[C@](C)(CCC1OC1(C)C)C=C6)C2=O)C(=O)O (stereo not given in full) | 1.56 | 4.38 | 0.76 | 2.08 | 3.73 |
| COC(=O)/C(C)=C\C[C@@]12OC(C)(C)[C@@H]3C[C@@H](C=C4C(=O)c5c(OC)c6c(c(CC=C(C)C)c5O[C@]431)O[C@](C)(CCC1OC1(C)C)C=C6)C2=O (stereo not given in full) | 1.48 | 0.75 | 0.64 | 2.19 | 1.4 |
| CC(C)=CCC[C@]1(C)C=Cc2c(O)c3c(c(CC=C(C)C)c2O1)O[C@]12C(=C[C@@H]4C[C@H]1C(C)(C)O[C@@]2(C/C=C(/C)C(=O)O)C4=O)C3=O [GAMBOGIC ACID] | 5.81 | 4.51 | 3.06 | 5.61 | 3.31 |
| CC(C)=CCC[C@]1(C)C=Cc2c(O)c3c(c(CC=C(C)C)c2O1)O[C@]12[C@H]4C[C@H](C(=O)[C@]1(C/C=C(/C)C(=O)O)OC4(C)C)C(O)C2(O)C3=O (stereo not given in full) | 74.2 | 29.9 | 6 | 34.7 | 33.1 |
